According to ChEMBL document CHEMBL1144531, “Novel selective inhibitors of neutral endopeptidase for the treatment of female sexual arousal disorder” (Bioorg Med Chem, 2007):

Legend:
[1] = Inhibition of dog kidney cortex NEP at pH 7; design: species or system Canis lupus familiaris
Sus scrofa = species on record: Sus scrofa; assay: Inhibition of pig ACE
Method in brief: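 Porcine ACE; same format as the NEP assay. Substrate o-aminobenzoyl-Gly-Gly-p-nitro-Phe-Pro-OH, 10 µM final, in 50 mM Tris-Cl pH 7.4 (37 °C) with 300 mM NaCl. Stopped with 2 mM EDTA; fluorescence read-out. IC50 from dilution series.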

[2] = target: T1, Endothelin-converting enzyme 1 (Homo sapiens) (UniProt P42892); assay: Inhibition of human ECE1
T1 sequence (whole entry): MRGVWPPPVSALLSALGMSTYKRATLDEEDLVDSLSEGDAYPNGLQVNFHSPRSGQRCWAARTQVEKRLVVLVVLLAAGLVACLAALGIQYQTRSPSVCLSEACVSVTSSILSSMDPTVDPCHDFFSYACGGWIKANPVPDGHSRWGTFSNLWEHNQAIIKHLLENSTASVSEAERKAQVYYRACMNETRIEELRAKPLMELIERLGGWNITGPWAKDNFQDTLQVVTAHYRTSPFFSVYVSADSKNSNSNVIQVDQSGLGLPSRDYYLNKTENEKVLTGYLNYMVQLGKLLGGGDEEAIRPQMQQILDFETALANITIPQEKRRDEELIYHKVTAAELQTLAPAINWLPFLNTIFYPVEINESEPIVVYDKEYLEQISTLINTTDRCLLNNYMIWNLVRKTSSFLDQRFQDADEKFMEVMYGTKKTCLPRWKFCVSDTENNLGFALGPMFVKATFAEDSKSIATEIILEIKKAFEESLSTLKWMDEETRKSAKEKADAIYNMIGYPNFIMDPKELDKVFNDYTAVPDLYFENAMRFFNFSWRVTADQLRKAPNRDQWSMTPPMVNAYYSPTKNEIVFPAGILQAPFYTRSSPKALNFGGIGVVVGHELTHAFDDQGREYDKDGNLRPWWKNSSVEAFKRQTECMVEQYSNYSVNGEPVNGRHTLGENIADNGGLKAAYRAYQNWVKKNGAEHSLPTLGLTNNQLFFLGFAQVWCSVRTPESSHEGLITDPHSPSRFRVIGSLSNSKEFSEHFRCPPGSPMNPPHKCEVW
Method in brief: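 Human ECE-1, run like the ACE assay (50 mM Tris-Cl pH 7.4, 300 mM NaCl, EDTA stop), with Big ET-1 as substrate. IC50 from dilution series.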

[3] = Distribution coefficient, log D in n-octanol and phosphate buffer at pH 7.4; type: physicochemical
[4] = Metabolic stability in human liver microsomes at 1 uM; type: ADME, Microsome
Method in brief: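 Human liver microsomes, 1 µM compound with 0.5 µM CYP. Reported as first-order compound disappearance half-life.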

[5] = Permeability from apical to basolateral side of the Caco-2 cell membrane at pH 7.4; type: ADME, cell-based; conditions: human, Caco-2, pH 7.4
Method in brief: (§1)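 Caco-2 monolayers; apparent permeability (Papp) measured with pH 7.4 in both apical and basolateral chambers.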

[6] = Permeability from basolateral to apical side of the Caco-2 cell membrane at pH 7.4; type: ADME, cell-based; conditions: human, Caco-2, pH 7.4; method in brief: as §1
[7] = Inhibition of dog kidney cortex NEP at pH 7.4; design: species or system Canis lupus familiaris
[8] = Clearance in rat at 1 mg/kg, iv and 1 mg/kg, po; type: ADME, organism-based; conditions: in vivo
Method in brief: (§2)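 Male CD rats, jugular vein cannulated under general anaesthesia; dosed 1 mg/kg iv (tail vein) and po (gavage). Serial 0.2 ml blood samples taken from the cannula into heparin, centrifuged to plasma, stabilised with 0.01 parts 85% phosphoric acid, frozen. Plasma levels measured by LC–MS–MS after C18 solid-phase extraction, with internal standard.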

[9] = Volume of distribution in rat at 1 mg/kg, iv and 1 mg/kg, po; type: ADME, organism-based; conditions: in vivo, read-out: Vdss; method in brief: as §2
[10] = Half life in rat at 1 mg/kg, iv and 1 mg/kg, po; type: ADME, organism-based; conditions: in vivo; method in brief: as §2
[11] = Fraction unbound ligand in rat at 1 mg/kg, iv and 1 mg/kg, po; type: ADME, organism-based; conditions: in vivo
Method in brief: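 Fraction unbound in rat plasma measured at 1 µg/ml by equilibrium dialysis against isotonic Krebs–Ringer bicarbonate buffer, pH 7.4.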

[12] = Oral bioavailability in rat at 1 mg/kg, iv and 1 mg/kg, po; type: ADME, organism-based; conditions: in vivo; method in brief: as §2
[13] = Tmax in rat at 1 mg/kg, iv and 1 mg/kg, po; type: ADME, organism-based; conditions: in vivo; method in brief: as §2
Homo sapiens = species on record: Homo sapiens; assay: Protein binding in human plasma at 1 ug/ml by equilibrium dialysis; conditions: read-out: PPB (converted)
Neprilysin [14] = target: T2, Neprilysin (Rattus norvegicus, UniProt P07861); assay: Inhibition of rat NEP
T2 sequence (P07861 whole entry): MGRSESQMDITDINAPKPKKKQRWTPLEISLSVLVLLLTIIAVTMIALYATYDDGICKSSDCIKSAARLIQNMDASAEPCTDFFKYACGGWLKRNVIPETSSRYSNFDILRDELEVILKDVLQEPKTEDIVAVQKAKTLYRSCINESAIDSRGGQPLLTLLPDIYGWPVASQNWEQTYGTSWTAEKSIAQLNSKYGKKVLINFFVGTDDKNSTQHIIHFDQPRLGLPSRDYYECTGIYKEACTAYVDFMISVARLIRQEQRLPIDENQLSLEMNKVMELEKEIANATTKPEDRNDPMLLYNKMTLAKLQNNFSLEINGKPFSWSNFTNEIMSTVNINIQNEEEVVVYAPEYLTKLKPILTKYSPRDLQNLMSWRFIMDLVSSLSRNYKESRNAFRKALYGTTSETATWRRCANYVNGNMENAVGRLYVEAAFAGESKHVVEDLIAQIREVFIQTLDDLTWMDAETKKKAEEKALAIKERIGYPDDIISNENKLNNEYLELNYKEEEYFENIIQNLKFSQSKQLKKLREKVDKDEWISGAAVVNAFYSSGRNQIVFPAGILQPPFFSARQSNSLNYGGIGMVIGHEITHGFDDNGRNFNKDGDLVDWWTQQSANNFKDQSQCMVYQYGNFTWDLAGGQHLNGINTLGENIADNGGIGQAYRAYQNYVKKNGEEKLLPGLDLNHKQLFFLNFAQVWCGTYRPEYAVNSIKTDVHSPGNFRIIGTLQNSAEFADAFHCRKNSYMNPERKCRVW
Method in brief: (§3)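 Fluorogenic assay with Abz-D-Arg-Arg-Leu-EDDnp as substrate (solution at 50 µM before mixing). Inhibitor is pre-mixed with substrate, and enzyme is added, diluted so that conversion stays at or below ~10% in 1 h. Incubation runs 1 h at 37 °C with shaking in Tris–Cl, then is stopped with phosphoramidon. Read-out is Ex320/Em420. Each IC50 uses a 10-point half-log series in duplicate.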

Neprilysin [15] = target: T3, Neprilysin (Oryctolagus cuniculus, UniProt P08049); assay: Inhibition of rabbit NEP; method in brief: as §3
T3 sequence (P08049 whole entry): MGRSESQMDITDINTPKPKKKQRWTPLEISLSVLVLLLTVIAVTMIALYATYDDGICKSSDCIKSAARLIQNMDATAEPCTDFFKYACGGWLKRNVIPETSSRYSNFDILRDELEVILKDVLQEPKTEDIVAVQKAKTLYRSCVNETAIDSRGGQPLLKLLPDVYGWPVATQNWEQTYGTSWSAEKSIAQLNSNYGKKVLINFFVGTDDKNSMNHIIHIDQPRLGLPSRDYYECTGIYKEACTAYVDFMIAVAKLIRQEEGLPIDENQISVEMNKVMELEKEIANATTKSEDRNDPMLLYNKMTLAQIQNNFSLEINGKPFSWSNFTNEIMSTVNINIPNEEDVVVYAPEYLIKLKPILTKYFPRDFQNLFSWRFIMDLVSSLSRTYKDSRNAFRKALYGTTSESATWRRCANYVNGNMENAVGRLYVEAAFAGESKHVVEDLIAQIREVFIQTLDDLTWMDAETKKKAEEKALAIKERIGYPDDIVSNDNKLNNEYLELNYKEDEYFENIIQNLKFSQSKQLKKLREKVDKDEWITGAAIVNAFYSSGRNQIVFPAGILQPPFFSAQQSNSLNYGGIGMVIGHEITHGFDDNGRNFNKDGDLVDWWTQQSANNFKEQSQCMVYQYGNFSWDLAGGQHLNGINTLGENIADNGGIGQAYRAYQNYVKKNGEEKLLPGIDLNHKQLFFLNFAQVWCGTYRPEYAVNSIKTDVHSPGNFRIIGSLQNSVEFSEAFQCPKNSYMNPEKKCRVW

| SMILES | IC50 [1] [µM] | Activity (Sus scrofa) [µM] | other results |
| --- | --- | --- | --- |
| COCCC(CC1(C(=O)N[C@@H]2C[C@H]2c2ccc(F)cc2)CCCC1)C(=O)O (relative stereo) | 0.04 | > 3 | – |
| CCCC(CC1(C(=O)N[C@H]2C[C@@H]2c2ccccc2)CCCC1)C(=O)O (relative stereo) | 0.16 | > 3 | – |
| COCCC(CC1(C(=O)NC(C)Cc2ccccc2)CCCC1)C(=O)O (stereo not drawn) | 0.426 | > 3 | – |
| COCCC(CC1(C(=O)NCCCc2ccc(F)cc2)CCCC1)C(=O)O (stereo not drawn) | 0.015 | > 3 | – |
| COCC[C@H](CC1(C(=O)NC2(CO)Cc3ccccc3C2)CCCC1)C(=O)O | 0.0054 | > 3 | Activity [2]: > 3 µM; logD [3]: -0.2; half-life at 1 µM [4]: > 2 h; Papp A→B [5]: 10 nm/s; Papp B→A [6]: 25 nm/s; IC50 [7]: 0.0142 µM; clearance [8]: 1.08 L/h/kg; Vd [9]: 7.5 L/kg; half-life [10]: 4.8 h; fraction unbound [11]: 0.088; bioavailability [12]: 109%; Tmax [13]: < 1 h; fraction unbound at 1 ug/ml (Homo sapiens): 0.228 |
| COCCC(CC1(C(=O)NCCCc2ccccc2)CCCC1)C(=O)O (stereo not drawn) | 0.035 | > 3 | – |
| COCC[C@H](CC1(C(=O)NCCCc2ccc(F)cc2)CCCC1)C(=O)O | 0.002 | > 3 | Activity [2]: > 3 µM; logD [3]: 0.5; half-life at 1 µM [4]: > 2 h; Papp A→B [5]: 120 nm/s; IC50 [7]: 0.0088 µM; clearance [8]: 0.78 L/h/kg; Vd [9]: 2.7 L/kg; half-life [10]: 2.4 h; fraction unbound [11]: 0.138; bioavailability [12]: 138%; fraction unbound at 1 ug/ml (Homo sapiens): 0.124 |
| COCCC(CC1(C(=O)NCCCc2ccc(OC)cc2)CCCC1)C(=O)O (stereo not drawn) | 0.002 | > 3 | – |
| COCC[C@H](CC1(C(=O)NCCCc2ccc(Cl)cc2)CCCC1)C(=O)O | 0.0009 | > 3 | Activity [2]: > 3 µM; logD [3]: 1; half-life at 1 µM [4]: > 2 h; Papp A→B [5]: 120 nm/s; Papp B→A [6]: 140 nm/s; IC50 (Neprilysin [14]): 0.0006 µM; IC50 (Neprilysin [15]): 0.0008 µM; IC50 [7]: 0.0038 µM; clearance [8]: 0.21 L/h/kg; Vd [9]: 0.6 L/kg; half-life [10]: 1.9 h; fraction unbound [11]: 0.083; bioavailability [12]: 70% |
| COCCC(CC1(C(=O)N[C@@H]2C[C@H]2c2ccc(OC)cc2)CCCC1)C(=O)O (relative stereo) | 0.008 | > 3 | – |
| CCC[C@H](CC1(C(=O)Nc2nnc(CC)s2)CCCC1)C(=O)O | 0.0237 | > 3 | Activity [2]: > 3 µM; logD [3]: 0.5; half-life at 1 µM [4]: > 2 h; Papp A→B [5]: 90 nm/s; clearance [8]: 0.18 L/h/kg; Vd [9]: 0.44 L/kg; half-life [10]: 1.7 h; Fu [11]: 0.106 |
| COCCC(CC1(C(=O)NCCc2ccc(OC)cc2)CCCC1)C(=O)O (stereo not drawn) | 0.369 | > 3 | – |
| CCCCC[C@@H]1C[C@H]1NC(=O)C1(CC(CCOC)C(=O)O)CCCC1 (relative stereo) | 0.01 | > 3 | – |
| COCCC(CC1(C(=O)N[C@H]2C[C@@H]2c2ccc(Cl)cc2)CCCC1)C(=O)O (relative stereo) | 0.021 | > 3 | – |
| COCCC(CC1(C(=O)NC2(CO)Cc3ccccc3C2)CCCC1)C(=O)O (stereo not drawn) | 0.011 | > 3 | – |
| COCC(CC1(C(=O)N[C@H]2C[C@@H]2c2ccccc2)CCCC1)C(=O)O (relative stereo) | 0.065 | > 3 | – |
| COCCC(CC1(C(=O)Nc2nnc(Cc3ccccc3)s2)CCCC1)C(=O)O (stereo not drawn) | 0.005 | > 3 | – |
| CCCCc1ccnc(NC(=O)C2(CC(CCOC)C(=O)O)CCCC2)c1 (stereo not drawn) | 0.017 | > 3 | – |
| COCC(CC1(C(=O)N[C@H]2C[C@@H]2c2ccc(Cl)cc2)CCCC1)C(=O)O (relative stereo) | 0.02 | > 3 | – |
| COCCC(CC1(C(=O)NCCCc2ccc(Cl)cc2)CCCC1)C(=O)O (stereo not drawn) | 0.002 | > 3 | – |
| COCCC(CC1(C(=O)NCCOc2ccc(OC)cc2)CCCC1)C(=O)O (stereo not drawn) | 0.035 | > 3 | – |
| CCCC(CC1(C(=O)Nc2nnc(CC)s2)CCCC1)C(=O)O (stereo not drawn) | 0.06 | > 3 | – |
| COCCC(CC1(C(=O)NCCc2ccccc2)CCCC1)C(=O)O (stereo not drawn) | 0.5 | > 3 | – |
| COCCC(CC1(C(=O)N[C@H]2C[C@@H]2c2ccccc2)CCCC1)C(=O)O (relative stereo) | 0.1 | > 3 | – |
| COCC[C@H](CC1(C(=O)N[C@@H]2C[C@H]2c2ccc(OC)cc2)CCCC1)C(=O)O | 0.008 | > 3 | Activity [2]: > 3 µM; logD [3]: 0.3; half-life at 1 µM [4]: > 2 h; Papp A→B [5]: 70 nm/s; IC50 [7]: 0.0057 µM; fraction unbound at 1 ug/ml (Homo sapiens): 0.032 |
| CCCCCCCNC(=O)C1(CC(CCOC)C(=O)O)CCCC1 (stereo not drawn) | 0.008 | > 3 | – |
